{
  "source": "ChEMBL document CHEMBL4725434",
  "about": "“Discovery of Selective, Covalent FGFR4 Inhibitors with Antitumor Activity in Models of Hepatocellular Carcinoma” (ACS Med Chem Lett, 2020)",
  "key": {"[1]": {"assay": "Half life in rat at 10 mg/kg, po", "format": "ADME, organism-based", "settings": "in vivo"}, "[2]": {"assay": "Clearance in mouse at 3 mg/kg, iv", "format": "ADME, organism-based", "settings": "in vivo"}, "[3]": {"assay": "Half life in mouse at 3 mg/kg, iv", "format": "ADME, organism-based", "settings": "in vivo"}, "[4]": {"assay": "Volume of distribution at steady state in mouse at 3 mg/kg, iv", "format": "ADME, organism-based", "settings": "in vivo, read-out: Vdss"}, "[5]": {"assay": "Cmax in mouse at 10 mg/kg, po", "format": "ADME, organism-based", "design": "route oral, dose 10 mg/kg", "settings": "in vivo"}, "[6]": {"assay": "Clearance in cynomolgus monkey at 3 mg/kg, iv", "format": "ADME, organism-based, Macaca fascicularis", "settings": "in vivo"}, "[7]": {"assay": "Half life in cynomolgus monkey at 10 mg/kg, po", "format": "ADME, organism-based, Macaca fascicularis", "settings": "in vivo"}, "[8]": {"assay": "AUC in cynomolgus monkey at 10 mg/kg, po", "format": "ADME, organism-based, Macaca fascicularis", "design": "dose 10 mg/kg", "settings": "in vivo"}, "[9]": {"assay": "Volume of distribution at steady state in cynomolgus monkey at 3 mg/kg, iv", "format": "ADME, organism-based, Macaca fascicularis", "settings": "in vivo, read-out: Vdss"}, "Hep 3B2": {"test_system": "Hep 3B2", "assay": "Antitumor activity against human Hep3B cells xenografted in SCID mouse orthotopic model assessed as inhibition of tumor regression at 100 mg/kg, po bid measured after 28 days relative to control", "settings": "time 28.0 day"}, "[10]": {"assay": "Cmax in rat at 10 mg/kg, po", "format": "ADME, organism-based", "design": "route oral, dose 10 mg/kg", "settings": "in vivo"}, "[11]": {"assay": "Oral bioavailability in mouse at 10 mg/kg", "format": "ADME, organism-based", "settings": "in vivo"}, "[12]": {"assay": "AUC in cynomolgus monkey at 3 mg/kg, iv", "format": "ADME, organism-based, Macaca fascicularis", "design": "dose 3 mg/kg", "settings": "in vivo"}, "FGFR4 (Homo sapiens)": {"test_system": "FGFR4 (Homo sapiens)", "assay": "In vivo receptor occupancy at FGFR4 in human Huh7 cells xenografted SCID mouse orthotopic model at 100 mg/kg, po qd after 10 hrs relative to control"}, "[13]": {"assay": "Half life in cynomolgus monkey at 3 mg/kg, iv", "format": "ADME, organism-based, Macaca fascicularis", "settings": "in vivo"}, "[14]": {"assay": "Volume of distribution at steady state in rat 3 mg/kg, iv", "format": "ADME, organism-based", "settings": "in vivo, read-out: Vdss"}, "[15]": {"assay": "AUC in mouse at 10 mg/kg, po", "format": "ADME, organism-based", "design": "dose 10 mg/kg", "settings": "in vivo"}, "[16]": {"assay": "Oral bioavailability in rat 10 mg/kg", "format": "ADME, organism-based", "settings": "in vivo"}, "[17]": {"assay": "Half life in mouse at 10 mg/kg, po", "format": "ADME, organism-based", "settings": "in vivo"}, "[18]": {"assay": "AUC in mouse at 3 mg/kg, iv", "format": "ADME, organism-based", "design": "dose 3 mg/kg", "settings": "in vivo"}, "[19]": {"assay": "AUC in rat at 3 mg/kg, iv", "format": "ADME, organism-based", "design": "dose 3 mg/kg", "settings": "in vivo"}, "[20]": {"assay": "Clearance in rat at 3 mg/kg, iv", "format": "ADME, organism-based", "settings": "in vivo"}, "[21]": {"assay": "Oral bioavailability in cynomolgus monkey at 10 mg/kg", "format": "ADME, organism-based, Macaca fascicularis", "settings": "in vivo"}, "[22]": {"assay": "Half life in rat at 3 mg/kg, iv", "format": "ADME, organism-based", "settings": "in vivo"}, "Huh-7 [23]": {"test_system": "Huh-7", "assay": "Antitumor activity against human Huh7 cells xenografted in po dosed SCID mouse sorafenib-resistance established model assessed as tumor regression at 100 mg/kg, po bid for 11 days relative to untreated control", "settings": "time 11.0 day"}, "Huh-7 [24]": {"test_system": "Huh-7", "assay": "Antitumor activity against human Huh7 cells xenografted in po dosed SCID mouse sorafenib-resistance established model assessed as tumor regression measured after 11 days relative to untreated control", "format": "functional, organism-based", "settings": "time 11.0 day", "procedure,_shortened": "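Huh7 tumors grown subcutaneously in SCID mice were made sorafenib-resistant by oral sorafenib at 100 mg/kg daily for […]. Oral dosing was then given at 10, 30 or 100 mg/kg BID for 11 days. Sorafenib 100 mg/kg once daily was the comparator arm. Read-out was tumor growth as %ΔT/ΔC.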"}, "Huh-7 [25]": {"test_system": "Huh-7", "assay": "Antitumor activity against human Huh7 cells xenografted in po dosed SCID mouse sorafenib-resistance established model assessed as tumor regression at 30 mg/kg, po bid for 11 days relative to untreated control", "settings": "time 11.0 day"}, "[26]": {"assay": "AUC in rat at 10 mg/kg, po", "format": "ADME, organism-based", "design": "dose 10 mg/kg", "settings": "in vivo"}},
  "note": "The source made the active and inactive calls. The rule behind the calls is not given here.",
  "data": [
    {"smiles": "C=CC(=O)N[C@H]1COC[C@H]1Nc1ncc2cc(-c3c(Cl)c(OC)cc(OC)c3Cl)c(=O)n(C)c2n1", "values": [
      {"measurement": "half-life", "setting": "[1]", "result": 3.2, "unit": "h"},
      {"measurement": "clearance", "setting": "[2]", "result": 17.2, "unit": "mL/min/kg"},
      {"measurement": "t1/2", "setting": "[3]", "result": 2.1, "unit": "h"},
      {"measurement": "Vd", "setting": "[4]", "result": 0.63, "unit": "L/kg"},
      {"measurement": "Cmax", "setting": "[5]", "result": 423, "unit": "ng/mL"},
      {"measurement": "clearance", "setting": "[6]", "result": 8.4, "unit": "mL/min/kg"},
      {"measurement": "half-life", "setting": "[7]", "result": 2, "unit": "h"},
      {"measurement": "AUC", "setting": "[8]", "result": 5660, "unit": "ng·h/mL"},
      {"measurement": "Vd", "setting": "[9]", "result": 1.1, "unit": "L/kg"},
      {"measurement": "Activity", "setting": "Hep 3B2", "result": "Active"},
      {"measurement": "Cmax", "setting": "[10]", "result": 588, "unit": "ng/mL"},
      {"measurement": "bioavailability", "setting": "[11]", "result": 20, "unit": "%"},
      {"measurement": "AUC", "setting": "[12]", "result": 6420, "unit": "ng·h/mL"},
      {"measurement": "Activity", "setting": "FGFR4 (Homo sapiens)", "result": ">80", "unit": "%"},
      {"measurement": "t1/2", "setting": "[13]", "result": 4.8, "unit": "h"},
      {"measurement": "Vd", "setting": "[14]", "result": 0.3, "unit": "L/kg"},
      {"measurement": "AUC", "setting": "[15]", "result": 2960, "unit": "ng·h/mL"},
      {"measurement": "bioavailability", "setting": "[16]", "result": 12, "unit": "%"},
      {"measurement": "half-life", "setting": "[17]", "result": 1.8, "unit": "h"},
      {"measurement": "AUC", "setting": "[18]", "result": 2910, "unit": "ng·h/mL"},
      {"measurement": "AUC", "setting": "[19]", "result": 5610, "unit": "ng·h/mL"},
      {"measurement": "clearance", "setting": "[20]", "result": 9, "unit": "mL/min/kg"},
      {"measurement": "bioavailability", "setting": "[21]", "result": 27, "unit": "%"},
      {"measurement": "t1/2", "setting": "[22]", "result": 2.1, "unit": "h"},
      {"measurement": "Activity", "setting": "Huh-7 [23]", "result": "Active"},
      {"measurement": "Activity", "setting": "Huh-7 [24]", "result": "inactive"},
      {"measurement": "Activity", "setting": "Huh-7 [25]", "result": "Active"},
      {"measurement": "AUC", "setting": "[26]", "result": 2230, "unit": "ng·h/mL"}
    ]}
  ]
}
